ChEMBL document CHEMBL4229560, “Increasing C-Terminal Hydrophobicity Improves the Cell Permeability and Antiproliferative Activity of PACE4 Inhibitors against Prostate Cancer Cell Lines” (J Med Chem, 2018)
Where a SMILES comes first, the peptide text is derived from it. [ ]: non-standard residue; d: D form. The star is where a group is joined. NH(4-amidinobenzyl) = N=C(N)c1ccc(CN*)cc1

Legend:
[1] = Half life in human plasma by ion chromatogram-based analysis; assay type: ADME, cell-free
Outline: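 Peptide at 50 µM was incubated at 37 °C in human serum from male AB plasma. At each time point, plasma was precipitated with MeOH containing Fmoc-Leu-OH internal standard, centrifuged and filtered. Samples were analysed by UPLC-MS. The peptide/standard ratio of total ion chromatogram peak area was expressed relative to 0 h.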

LNCaP [2] = assay: Antitumor activity against human LNCAP cells xenografted in nu mouse assessed as reduction in tumor volume at 2 mg/kg/day, iv administered at 24 hr intervals; assay type: functional; set-up: scale not given: the % may be the effect or the level left
Homo sapiens = organism: Homo sapiens; assay: Selectivity ratio of Ki for recombinant human furin to Ki for recombinant human PACE4
Outline: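 Ki values came from human recombinant enzymes expressed in S2 insect cells. Furin was assayed in 100 mM HEPES pH 7.5, 1 mM CaCl2, 1 mM β-mercaptoethanol and 1.8 g/L BSA. PACE4 was assayed in 20 mM Bis-Tris pH 6.5, 1 mM CaCl2 and 1.8 g/L BSA. Substrate was pERTKR-AMC at 100 µM, with inhibitor at 0–10 µM. Fluorescence (ex 370/em 460 nm) was read for 1 h, and Ki derived by Cheng-Prusoff.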

LNCaP [3] = assay: Antitumor activity against human LNCAP cells xenografted in nu mouse assessed as reduction in serum prostate-specific antigen levels at 2 mg/kg/day, iv administered at 24 hr intervals; assay type: functional; set-up: scale not given: the % may be the effect or the level left
[4] = Acute toxicity in iv dosed CD1 mouse measured within 5 mins post dose; assay type: organism-based; conditions: in vivo
Outline: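 Healthy CD1 mice received a single intravenous dose, given at various dose levels, to locate the toxicity threshold as a maximum tolerated dose (MTD).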

LNCaP [5] = assay: Antiproliferative activity against human LNCAP cells after 72 hrs by MTT assay; assay type: functional, cell-based
Outline: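 MTT assay run 72 h. Seeding was ~1500 cells/well for DU145 and ~2500 cells/well for LNCaP, in RPMI 1640 with 5% FBS (DU145) or 10% FBS (LNCaP). Medium was changed after 24 h, then inhibitor added at 1–300 µM or 1–150 µM. MTT was added at 1 g/L final for 4 h and formazan dissolved in 2-propanol/HCl. Readings were relative to vehicle (water, 0.1% DMSO). IC50 was from at least two independent experiments.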

CC(=O)N[C@H](CC(C)C)C(=O)N[C@@H](CC(C)C)C(=O)N[C@@H](CC(C)C)C(=O)N[C@@H](CC(C)C)C(=O)N[C@@H](CCCNC(=N)N)C(=O)N[C@H](C(=O)N[C@@H](CCCCN)C(=O)NCc1ccc(C(=N)N)cc1)C(C)C (Ac-[dL]LLLRVK-{NH(4-amidinobenzyl)})
half-life [1]: 1.7 h
Activity (LNCaP [2]): 60%
Ratio Ki (Homo sapiens): 2
Activity (LNCaP [3]): 47%
MTD at 5 min [4]: 10 mg/kg
IC50 (LNCaP [5]): 45 µM
